According to ChEMBL document CHEMBL1129625, “11-substituted (R)-aporphines: synthesis, pharmacology, and modeling of D2A and 5-HT1A receptor interactions” (J Med Chem, 1996):

Columns and labels:
D(1A) dopamine receptor [1] = biological target: T1, D(1A) dopamine receptor (Rattus norvegicus, UniProt P18901)
D(2) dopamine receptor [2] = biological target: T2, D(2) dopamine receptor (Homo sapiens, UniProt P14416); assay: Displacement of [3H]-raclopride fromd human Dopamine receptor D2A expressed in LtK- cells; type: cell-based
T2 sequence (P14416 whole entry): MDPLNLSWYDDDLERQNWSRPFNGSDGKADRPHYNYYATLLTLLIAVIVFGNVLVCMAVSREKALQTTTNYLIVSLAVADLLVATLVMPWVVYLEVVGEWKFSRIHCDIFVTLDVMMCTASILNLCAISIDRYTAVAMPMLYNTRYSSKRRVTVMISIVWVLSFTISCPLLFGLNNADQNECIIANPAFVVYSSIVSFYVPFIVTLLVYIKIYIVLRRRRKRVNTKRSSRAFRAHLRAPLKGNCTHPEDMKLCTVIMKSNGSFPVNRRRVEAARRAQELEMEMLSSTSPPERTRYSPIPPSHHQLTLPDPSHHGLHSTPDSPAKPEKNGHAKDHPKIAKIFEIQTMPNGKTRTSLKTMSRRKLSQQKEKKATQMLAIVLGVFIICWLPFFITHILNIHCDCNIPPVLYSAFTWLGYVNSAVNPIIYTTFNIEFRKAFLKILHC
In short: (§1)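 Radioligand displacement analysed with a one-site model. D1 sites come from rat striatum and are labelled with [3H]SCH23390. D2A is the cloned human receptor expressed in Ltk- cells and labelled with [3H]raclopride. Ki is the mean ± standard error of n = 2–3 experiments.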

[3] = biological target: T3, 5-hydroxytryptamine receptor 1A (Rattus norvegicus, UniProt P19327); assay: In vitro displacement of [3H]8-OH-DPAT binding to rat hippocampal 5-hydroxytryptamine 1A receptor; type: tissue-based, Hippocampus
T3 sequence (P19327 whole entry): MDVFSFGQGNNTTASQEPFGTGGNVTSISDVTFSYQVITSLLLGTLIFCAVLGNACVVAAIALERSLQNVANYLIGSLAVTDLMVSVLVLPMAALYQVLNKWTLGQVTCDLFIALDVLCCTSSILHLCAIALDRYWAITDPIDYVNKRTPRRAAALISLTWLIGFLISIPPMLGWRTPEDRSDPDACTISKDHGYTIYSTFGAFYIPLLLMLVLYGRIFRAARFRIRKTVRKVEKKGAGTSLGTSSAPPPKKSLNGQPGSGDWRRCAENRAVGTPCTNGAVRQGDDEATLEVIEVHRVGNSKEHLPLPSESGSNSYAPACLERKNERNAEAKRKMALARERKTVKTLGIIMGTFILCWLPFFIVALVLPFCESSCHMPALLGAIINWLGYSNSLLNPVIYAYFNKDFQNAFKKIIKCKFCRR

D(2) dopamine receptor [4] = biological target: T2, D(2) dopamine receptor; assay: Displacement of [3H]raclopride from human Dopamine receptor D2A
D(1A) dopamine receptor [5] = biological target: T1, D(1A) dopamine receptor; assay: Affinity for dopamine receptor D1 binding measured by competition against [3H]-SCH- 23390 to rat striatal membrane; set-up: species or system Striatum
In short: as §1

Rattus norvegicus [6] = assay: In vivo accumulation of DOPA in percent of saline control was determined in striatum of reserpine pretreated rat at dose of 3.5 uM/kg; type: functional
In short: (§2)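 Rats get reserpine 5 mg/kg sc 18–20 h beforehand. A single dose of test drug is given. NSD1015 (117 mg/kg sc) is injected 30 min after drug to block decarboxylase. 5-HTP or DOPA accumulation is measured in limbic forebrain, striatum and cortex and expressed as percent of saline controls, mean ± SEM, n = 2–4. Statistics use one-way ANOVA with Fisher's PLSD.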

Rattus norvegicus [7] = assay: In vivo accumulation of 5HTP in percent of saline control was determined in cortex of reserpine pretreated rat at dose of 3.5 uM/kg; type: functional
In short: as §2

Rattus norvegicus [8] = assay: In vivo accumulation of DOPA in percent of saline control was determined in limbic forebrain of reserpine pretreated rat at dose of 3.5 uM/kg; type: functional
In short: as §2

Rattus norvegicus [9] = assay: In vivo accumulation of 5HTP in percent of saline control was determined in striatum of reserpine pretreated rat at dose of 3.5 uM/kg; type: functional
In short: as §2

Rattus norvegicus [10] = assay: In vivo accumulation of DOPA in percent of saline control was determined in cortex of reserpine pretreated rat at dose of 3.5 uM/kg; type: functional
In short: as §2

Rattus norvegicus [11] = assay: In vivo accumulation of 5HTP in percent of saline control was determined in limbic forebrain of reserpine pretreated rat at dose of 3.5 uM/kg; type: functional
In short: as §2

Rattus norvegicus [12] = assay: In vivo accumulation of 5HTP in percent of saline control was determined in striatum of reserpine pretreated rat at a dose of 30 uM/kg; type: functional
In short: as §2

Rattus norvegicus [13] = assay: In vivo accumulation of DOPA in percent of saline control was determined in limbic forebrain of reserpine pretreated rat at a dose of 30 uM/kg; type: functional
In short: as §2

Rattus norvegicus [14] = assay: In vivo accumulation of DOPA in percent of saline control was determined in cortex of reserpine pretreated rat at a dose of 30 uM/kg; type: functional
In short: as §2

Rattus norvegicus [15] = assay: In vivo accumulation of 5HTP in percent of saline control was determined in cortex of reserpine pretreated rat at a dose of 30 uM/kg; type: functional
In short: as §2

Rattus norvegicus [16] = assay: In vivo accumulation of 5HTP in percent of saline control was determined in limbic forebrain of reserpine pretreated rat at a dose of 30 uM/kg; type: functional
In short: as §2

Rattus norvegicus [17] = assay: In vivo accumulation of DOPA in percent of saline control was determined in striatum of reserpine pretreated rat at a dose of 30 uM/kg; type: functional
In short: as §2

Rattus norvegicus [18] = assay: In vivo accumulation of 5HTP in percent of saline control was determined in striatum of reserpine pretreated rat at a dose of 3.3 uM/kg; type: functional
In short: as §2

Rattus norvegicus [19] = assay: In vivo accumulation of 5HTP in percent of saline control was determined in limbic forebrain of reserpine pretreated rat at a dose of 3.3 uM/kg; type: functional
In short: as §2

Rattus norvegicus [20] = assay: In vivo accumulation of DOPA in percent of saline control was determined in striatum of reserpine pretreated rat at a dose of 3.3 uM/kg; type: functional
In short: as §2

Rattus norvegicus [21] = assay: In vivo accumulation of DOPA in percent of saline control was determined in cortex of reserpine pretreated rat at a dose of 3.3 uM/kg; type: functional
In short: as §2

Rattus norvegicus [22] = assay: In vivo accumulation of 5HTP in percent of saline control was determined in cortex of reserpine pretreated rat at a dose of 3.3 uM/kg; type: functional
In short: as §2

Rattus norvegicus [23] = assay: In vivo accumulation of DOPA in percent of saline control was determined in limbic forebrain of reserpine pretreated rat at a dose of 3.3 uM/kg; type: functional
In short: as §2

Rattus norvegicus [24] = assay: In vivo accumulation of DOPA in percent of saline control was determined in cortex of reserpine pretreated rat at a dose of 2.9 uM/kg; type: functional
In short: (§3)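 Reserpine 5 mg/kg sc given 18–20 h before. Single test dose given; 30 min later decarboxylase inhibited with NSD1015 (117 mg/kg sc). 5-HTP or DOPA accumulation measured in limbic forebrain, striatum and cortex, expressed as percent of saline controls (mean ± SEM, n = 2–4). Saline-control DOPA levels given in ng/g tissue. One-way ANOVA with Fischer's PLSD, p < 0.05.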

Rattus norvegicus [25] = assay: In vivo accumulation of 5HTP in percent of saline control was determined in striatum of reserpine pretreated rat at a dose of 2.9 uM/kg; type: functional
In short: as §3

Rattus norvegicus [26] = assay: In vivo accumulation of DOPA in percent of saline control was determined in striatum of reserpine pretreated rat at a dose of 2.9 uM/kg; type: functional
In short: as §3

Rattus norvegicus [27] = assay: In vivo accumulation of 5HTP in percent of saline control was determined in cortex of reserpine pretreated rat at a dose of 2.9 uM/kg; type: functional
In short: as §3

Rattus norvegicus [28] = assay: In vivo accumulation of 5HTP in percent of saline control was determined in limbic forebrain of reserpine pretreated rat at a dose of 2.9 uM/kg; type: functional
In short: as §3

Rattus norvegicus [29] = assay: In vivo accumulation of DOPA in percent of saline control was determined in limbic forebrain of reserpine pretreated rat at a dose of 2.9 uM/kg; type: functional
In short: as §3

Rattus norvegicus [30] = assay: In vivo accumulation of 5HTP in percent of saline control was determined in striatum of reserpine pretreated rat at dose of 3.2 uM/kg; type: functional
In short: as §2

Rattus norvegicus [31] = assay: In vivo accumulation of DOPA in percent of saline control was determined in striatum of reserpine pretreated rat at dose of 3.2 uM/kg; type: functional
In short: as §2

Rattus norvegicus [32] = assay: In vivo accumulation of 5HTP in percent of saline control was determined in cortex of reserpine pretreated rat at dose of 3.2 uM/kg; type: functional
In short: as §2

Rattus norvegicus [33] = assay: In vivo accumulation of DOPA in percent of saline control was determined in cortex of reserpine pretreated rat at dose of 3.2 uM/kg; type: functional
In short: as §2

Rattus norvegicus [34] = assay: In vivo accumulation of DOPA in percent of saline control was determined in limbic forebrain of reserpine pretreated rat at dose of 3.2 uM/kg; type: functional
In short: as §2

Rattus norvegicus [35] = assay: In vivo accumulation of 5HTP in percent of saline control was determined in limbic forebrain of reserpine pretreated rat at dose of 3.2 uM/kg; type: functional
In short: as §2

Rattus norvegicus [36] = assay: In vivo accumulation of DOPA in percent of saline control was determined in limbic forebrain of reserpine pretreated rat at a dose of 3.7 uM/kg; type: functional
In short: as §2

Rattus norvegicus [37] = assay: In vivo accumulation of 5HTP in percent of saline control was determined in limbic forebrain of reserpine pretreated rat at a dose of 3.7 uM/kg; type: functional
In short: as §2

Rattus norvegicus [38] = assay: In vivo accumulation of 5HTP in percent of saline control was determined in cortex of reserpine pretreated rat at a dose of 3.7 uM/kg; type: functional
In short: as §2

Rattus norvegicus [39] = assay: In vivo accumulation of 5HTP in percent of saline control was determined in striatum of reserpine pretreated rat at a dose of 3.7 uM/kg; type: functional
In short: as §2

Rattus norvegicus [40] = assay: In vivo accumulation of DOPA in percent of saline control was determined in cortex of reserpine pretreated rat at a dose of 3.7 uM/kg; type: functional
In short: as §2

Rattus norvegicus [41] = assay: In vivo accumulation of DOPA in percent of saline control was determined in striatum of reserpine pretreated rat at a dose of 3.7 uM/kg; type: functional
In short: as §2

T1 sequence (P18901 whole entry): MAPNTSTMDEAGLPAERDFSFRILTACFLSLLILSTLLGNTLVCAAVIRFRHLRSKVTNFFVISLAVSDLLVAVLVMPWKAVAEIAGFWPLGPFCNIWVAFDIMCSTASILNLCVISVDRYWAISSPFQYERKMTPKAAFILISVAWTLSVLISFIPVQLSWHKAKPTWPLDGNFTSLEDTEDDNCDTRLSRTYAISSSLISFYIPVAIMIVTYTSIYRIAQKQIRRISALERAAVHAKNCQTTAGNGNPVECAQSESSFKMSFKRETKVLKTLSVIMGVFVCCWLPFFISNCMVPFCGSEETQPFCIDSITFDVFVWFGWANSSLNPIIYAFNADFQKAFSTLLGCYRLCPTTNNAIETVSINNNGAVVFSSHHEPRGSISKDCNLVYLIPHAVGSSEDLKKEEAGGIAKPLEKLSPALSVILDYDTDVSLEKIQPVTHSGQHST

SMILES	Ki (D(1A) dopamine receptor [1])	Ki (D(2) dopamine receptor [2])	Ki [3]	Ki (D(2) dopamine receptor [4])	further results
COc1ccccc1-c1cccc2c1-c1cccc3c1[C@@H](C2)N(C)CC3	> 3000 nM	1330 nM	26.9 nM		
COc1cccc2c1-c1cccc3c1[C@@H](C2)N(Cc1ccccc1)CC3	> 10000 nM	> 1000 nM	3220 nM		
CN1CCc2cccc3c2[C@H]1Cc1cccc(OS(=O)(=O)C(F)(F)F)c1-3	386 nM		7.7 nM	195 nM	
Cc1cccc2c1-c1cccc3c1[C@@H](C2)N(C)CC3	700 nM		14.4 nM	201 nM	
COc1cccc2c1-c1cccc3c1[C@@H](C2)N(C)CC3	606 nM		5.1 nM	551 nM	
CC(=O)c1cccc2c1-c1cccc3c1[C@@H](C2)N(C)CC3		311 nM	57.1 nM		Ki (D(1A) dopamine receptor [5]): 4690 nM
C=Cc1cccc2c1-c1cccc3c1[C@@H](C2)N(C)CC3			6 nM	177 nM	Ki (D(1A) dopamine receptor [5]): 720 nM
Oc1cccc2c1-c1cccc3c1[C@@H](C2)N(Cc1ccccc1)CC3	> 3000 nM	> 1000 nM	> 5000 nM		
COc1cccc2c1-c1cccc3c1[C@@H](C2)N(C(C)C)CC3			375 nM	1000 nM	Ki (D(1A) dopamine receptor [5]): > 10000 nM
CC(C)N1CCc2cccc3c2[C@H]1Cc1cccc(O)c1-3	> 10000 nM	1010 nM	437 nM		
CN1CCc2cccc3c2[C@H]1Cc1cccc(O)c1-3					Accumulation (Rattus norvegicus [6]): 30; Accumulation (Rattus norvegicus [7]): 93; Accumulation (Rattus norvegicus [8]): 67; Accumulation (Rattus norvegicus [9]): 83; Accumulation (Rattus norvegicus [10]): 103; Accumulation (Rattus norvegicus [11]): 98
CCCN1CCc2cccc3c2[C@H]1Cc1cccc(OC)c1-3	> 5000 nM	826 nM	31.3 nM		Accumulation (Rattus norvegicus [12]): 87; Accumulation (Rattus norvegicus [13]): 66; Accumulation (Rattus norvegicus [14]): 82; Accumulation (Rattus norvegicus [15]): 89; Accumulation (Rattus norvegicus [16]): 96; Accumulation (Rattus norvegicus [17]): 43
CN1CCc2cccc3c2[C@H]1Cc1cccc(C(N)=O)c1-3	> 4000 nM	> 10000 nM	198 nM		
CCc1cccc2c1-c1cccc3c1[C@@H](C2)N(C)CC3	270 nM		4.5 nM	79.2 nM	Accumulation (Rattus norvegicus [18]): 95; Accumulation (Rattus norvegicus [19]): 83; Accumulation (Rattus norvegicus [20]): 92; Accumulation (Rattus norvegicus [21]): 100; Accumulation (Rattus norvegicus [22]): 104; Accumulation (Rattus norvegicus [23]): 87
CN1CCc2cccc3c2[C@H]1Cc1cccc(-c2ccccc2)c1-3			1.8 nM	233 nM	Accumulation (Rattus norvegicus [24]): 107; Accumulation (Rattus norvegicus [25]): 106; Accumulation (Rattus norvegicus [26]): 93; Accumulation (Rattus norvegicus [27]): 133; Accumulation (Rattus norvegicus [28]): 95; Ki (D(1A) dopamine receptor [5]): 3630 nM; Accumulation (Rattus norvegicus [29]): 95
COc1cccc2c1-c1cccc3c1[C@@H](C2)NCC3	> 5000 nM	> 1000 nM	8.3 nM		
CCCN1CCc2cccc3c2[C@H]1Cc1cccc(O)c1-3					Accumulation (Rattus norvegicus [30]): 97; Accumulation (Rattus norvegicus [31]): 29; Accumulation (Rattus norvegicus [32]): 87; Accumulation (Rattus norvegicus [33]): 106; Accumulation (Rattus norvegicus [34]): 66; Accumulation (Rattus norvegicus [35]): 122
CN1CCc2cccc3c2[C@H]1Cc1cccc(C#N)c1-3	279 nM		41.1 nM	183 nM	
Oc1cccc2c1-c1cccc3c1[C@@H](C2)NCC3	1100 nM	> 1000 nM	5.7 nM		Accumulation (Rattus norvegicus [36]): 78; Accumulation (Rattus norvegicus [37]): 108; Accumulation (Rattus norvegicus [38]): 122; Accumulation (Rattus norvegicus [39]): 89; Accumulation (Rattus norvegicus [40]): 96; Accumulation (Rattus norvegicus [41]): 71
